According to ChEMBL document CHEMBL1128374, “Preparation and in vitro activities of ethers of [D-serine]8-cyclosporin” (J Med Chem, 1995):
Values after ≈ are worked out from the molar mass of the structure shown.

Assays:
[1] = species: Mus musculus; experiment: In vitro efficacy to suppress lymphocyte proliferation as measured by the incorporation of a labeled precursor ([3H]- thymidine) into DNA in Mixed Lymphocyte reaction (MLR).; assay type: functional
In short: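 Cells from spleens of female CBA mice aged 8–10 weeks (ca. 5 x 10^5). Compounds made up at 20 mg/mL in 9:1 (v/v) ethanol/Tween 80, then diluted in saline before adding to medium. Four concentrations per compound across 1.8–1000 ng/mL, in triplicate cultures. IC50 is the calculated concentration giving 50% inhibition of proliferation. Cyclosporin A run in parallel as control.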

[2] = species: Mus musculus; experiment: In vitro efficacy on humoral immune response by Mishell-Dutton assay (MD).; assay type: functional
In short: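 Spleen lymphocytes from female OF1 mice (ca. 10 x 10^6) cultured 3 days with sheep erythrocytes (ca. 30 x 10^6) and test compound. Cells then plated on agar with fresh erythrocytes; plaques form by complement lysis. Read-out is the count of antibody-producing plaque-forming cells. Cyclosporin A run in parallel.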

Compound `C/C=C/C[C@@H](C)[C@@H](O)[C@H]1C(=O)N[C@@H](CC)C(=O)N(C)CC(=O)N(C)[C@@H](CC(C)C)C(=O)N[C@@H](C(C)C)C(=O)N(C)[C@@H](CC(C)C)C(=O)N[C@@H](C)C(=O)N[C@H](COC/C=C/CO)C(=O)N(C)[C@@H](CC(C)C)C(=O)N(C)[C@@H](CC(C)C)C(=O)N(C)[C@@H](C(C)C)C(=O)N1C` has an IC50 [1] of 0.07 µg/mL (≈ 0.0543 µM) and an IC50 [2] of 0.036 µg/mL (≈ 0.0279 µM).
`C/C=C/C[C@@H](C)[C@@H](O)[C@H]1C(=O)N[C@@H](CC)C(=O)N(C)CC(=O)N(C)[C@@H](CC(C)C)C(=O)N[C@@H](C(C)C)C(=O)N(C)[C@@H](CC(C)C)C(=O)N[C@@H](C)C(=O)N[C@H](COCC#N)C(=O)N(C)[C@@H](CC(C)C)C(=O)N(C)[C@@H](CC(C)C)C(=O)N(C)[C@@H](C(C)C)C(=O)N1C` gave an IC50 [1] of 0.01 µg/mL (≈ 0.00795 µM) and an IC50 [2] of 0.023 µg/mL (≈ 0.0183 µM).
Work on `C/C=C/C[C@@H](C)[C@@H](O)[C@H]1C(=O)N[C@@H](CC)C(=O)N(C)CC(=O)N(C)[C@@H](CC(C)C)C(=O)N[C@@H](C(C)C)C(=O)N(C)[C@@H](CC(C)C)C(=O)N[C@@H](C)C(=O)N[C@H](COCC(C)(C)O)C(=O)N(C)[C@@H](CC(C)C)C(=O)N(C)[C@@H](CC(C)C)C(=O)N(C)[C@@H](C(C)C)C(=O)N1C` yielded an IC50 [1] of 0.05 µg/mL (≈ 0.0387 µM) and an IC50 [2] of 0.078 µg/mL (≈ 0.0604 µM).
In the case of `C/C=C/C[C@@H](C)[C@@H](O)[C@H]1C(=O)N[C@@H](CC)C(=O)N(C)CC(=O)N(C)[C@@H](CC(C)C)C(=O)N[C@@H](C(C)C)C(=O)N(C)[C@@H](CC(C)C)C(=O)N[C@@H](C)C(=O)N[C@H](COCC(=O)OC(C)C)C(=O)N(C)[C@@H](CC(C)C)C(=O)N(C)[C@@H](CC(C)C)C(=O)N(C)[C@@H](C(C)C)C(=O)N1C`, the IC50 [1] was 0.1 µg/mL (≈ 0.0758 µM) and the IC50 [2] was 0.725 µg/mL (≈ 0.55 µM).
For `C/C=C/C[C@@H](C)[C@@H](O)[C@H]1C(=O)N[C@@H](CC)C(=O)N(C)CC(=O)N(C)[C@@H](CC(C)C)C(=O)N[C@@H](C(C)C)C(=O)N(C)[C@@H](CC(C)C)C(=O)N[C@@H](C)C(=O)N[C@H](COCCOCC(=O)OC(C)C)C(=O)N(C)[C@@H](CC(C)C)C(=O)N(C)[C@@H](CC(C)C)C(=O)N(C)[C@@H](C(C)C)C(=O)N1C`, the IC50 [1] was 0.05 µg/mL (≈ 0.0367 µM) and the IC50 [2] was 0.078 µg/mL (≈ 0.0572 µM).
With `C/C=C/C[C@@H](C)[C@@H](O)[C@H]1C(=O)N[C@@H](CC)C(=O)N(C)CC(=O)N(C)[C@@H](CC(C)C)C(=O)N[C@@H](C(C)C)C(=O)N(C)[C@@H](CC(C)C)C(=O)N[C@@H](C)C(=O)N[C@H](COCCC2OCCCO2)C(=O)N(C)[C@@H](CC(C)C)C(=O)N(C)[C@@H](CC(C)C)C(=O)N(C)[C@@H](C(C)C)C(=O)N1C` the IC50 [1] was 0.12 µg/mL (≈ 0.09 µM) and the IC50 [2] was 0.21 µg/mL (≈ 0.158 µM).
Work on `C/C=C/C[C@@H](C)[C@@H](O)[C@H]1C(=O)N[C@@H](CC)C(=O)N(C)CC(=O)N(C)[C@@H](CC(C)C)C(=O)N[C@@H](C(C)C)C(=O)N(C)[C@@H](CC(C)C)C(=O)N[C@@H](C)C(=O)N[C@H](COCCOCCOCCO)C(=O)N(C)[C@@H](CC(C)C)C(=O)N(C)[C@@H](CC(C)C)C(=O)N(C)[C@@H](C(C)C)C(=O)N1C` yielded an IC50 [1] of 0.47 µg/mL (≈ 0.348 µM) and an IC50 [2] of 0.1 µg/mL (≈ 0.074 µM).
In the case of `C/C=C/C[C@@H](C)[C@@H](O)[C@H]1C(=O)N[C@@H](CC)C(=O)N(C)CC(=O)N(C)[C@@H](CC(C)C)C(=O)N[C@@H](C(C)C)C(=O)N(C)[C@@H](CC(C)C)C(=O)N[C@@H](C)C(=O)N2CCCC[C@@H]2C(=O)N(C)[C@@H](CC(C)C)C(=O)N(C)[C@@H](CC(C)C)C(=O)N(C)[C@@H](C(C)C)C(=O)N1C`, the IC50 [1] was 0.029 µg/mL (≈ 0.0233 µM).
Work on `C/C=C/C[C@@H](C)[C@@H](O)[C@H]1C(=O)N[C@@H](CC)C(=O)N(C)CC(=O)N(C)[C@@H](CC(C)C)C(=O)N[C@@H](C(C)C)C(=O)N(C)[C@@H](CC(C)C)C(=O)N[C@@H](C)C(=O)N2COC[C@@H]2C(=O)N(C)[C@@H](CC(C)C)C(=O)N(C)[C@@H](CC(C)C)C(=O)N(C)[C@@H](C(C)C)C(=O)N1C` yielded an IC50 [1] of 0.118 µg/mL (≈ 0.0959 µM).
For `C/C=C/C[C@@H](C)[C@@H](O)[C@H]1C(=O)N[C@@H](CC)C(=O)N(C)CC(=O)N(C)[C@@H](CC(C)C)C(=O)N[C@@H](C(C)C)C(=O)N(C)[C@@H](CC(C)C)C(=O)N[C@@H](C)C(=O)N[C@H](COCCCO)C(=O)N(C)[C@@H](CC(C)C)C(=O)N(C)[C@@H](CC(C)C)C(=O)N(C)[C@@H](C(C)C)C(=O)N1C`, the IC50 [1] was 0.02 µg/mL (≈ 0.0157 µM) and the IC50 [2] was 0.009 µg/mL (≈ 0.00705 µM).
